In ChEMBL document CHEMBL4680311, “Synthesis, characterization, in vitro SAR study, and preliminary in vivo toxicity evaluation of naphthylmethyl substituted bis-imidazolium salts” (Bioorg Med Chem, 2021):

How the values were obtained:
[1] = Toxicity in C57BL/6 mouse assessed as body weight gain at 20 mg/kg, ip administered on day 0, 7, 14 and 29; format: organism-based; details: in vivo, 96 h, time 4 day
In short: (§1)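 Male C57BL/6 mice, eight weeks old, acclimated 5 days, 3 per cage, 12 h light/dark, food and water ad libitum. IP injection of 100 μL of a 4 mg/mL solution in 20% 2-HPβCD sterile PBS (~20 mg/kg assuming 20 g mouse) on days 0, 7, 14, 29. Vehicle mice got 2-HPβCD on days 0, 7, 14, 21, 25, 29. Weighed and observed daily; sacrificed day 29.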

[2] = tested on: NCI-H23; assay: Antiproliferative activity against human NCI-H23 cells assessed as cell growth at 10 uM incubated for 48 hrs by sulforhodamine B assay relative to control; format: functional; details: read-out: Activity
In short: (§2)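 NCI DTP NCI-60 one-dose screen on the NSCLC panel. Cells were seeded at densities set by doubling rate and incubated 24 h. They were then exposed to a single 10 μM dose for 48 h. Each value is a growth percentage relative to the initial cell population: positive means net growth, negative means net cell kill.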

[3] = tested on: NCI-H460; assay: Cytotoxicity against human NCI-H460 cells assessed as cell growth inhibition measured after 72 hrs by MTT assay; format: functional, cell-based; details: NCI-H460, 72 h
In short: (§3)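 Cells kept in RPMI 1640 with 10% FBS at 37 °C, 5% CO₂, passaged every 2–3 days; grown to confluence, seeded at 5,000–7,000 cells/well depending on line, incubated 24 h. Compounds dissolved in 1% DMSO, diluted in medium to 1, 4, 16, 32 μM (6 replicates each), 72 h exposure. MTT 3–4 h, medium aspirated, DMSO added, 15 min, OD 540 nm; IC50 relative to untreated cells.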

[4] = tested on: NCI-H460; assay: Growth inhibition of human NCI-H460 cells incubated for 48 hrs by sulforhodamine B assay; format: functional
In short: (§4)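 NCI DTP NCI-60 five-dose screen, same procedure as the one-dose assay: 24 h preincubation, then 48 h exposure. Five tenfold-spaced concentrations were used, from 100 μM to 10 nM or from 25 μM to 2.5 nM depending on compound. GI50, TGI and LC50 were read from growth-percentage curves relative to control cells.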

[5] = tested on: EKVX; assay: Growth inhibition of human EKVX cells incubated for 48 hrs by sulforhodamine B assay; format: functional; in short: as §4
[6] = tested on: NCI-H1975; assay: Cytotoxicity against human NCI-H1975 cells assessed as cell growth inhibition measured after 72 hrs by MTT assay; format: functional, cell-based; details: NCI-H1975, 72 h; in short: as §3
[7] = tested on: NCI-H322M; assay: Growth inhibition of human NCI-H322M cells incubated for 48 hrs by sulforhodamine B assay; format: functional; in short: as §4
[8] = tested on: NCI-H226; assay: Antiproliferative activity against human NCI-H226 cells assessed as cell growth at 10 uM incubated for 48 hrs by sulforhodamine B assay relative to control; format: functional; details: read-out: Activity; in short: as §2
[9] = tested on: NCI-H522; assay: Growth inhibition of human NCI-H522 cells incubated for 48 hrs by sulforhodamine B assay; format: functional; in short: as §4
[10] = tested on: NCI-H322M; assay: Antiproliferative activity against human NCI-H322M cells assessed as cell growth at 10 uM incubated for 48 hrs by sulforhodamine B assay relative to control; format: functional; details: read-out: Activity; in short: as §2
[11] = Toxicity in C57BL/6 mouse assessed as body weight loss at 20 mg/kg, ip administered on day 0, 7, 14 and 29 relative to control; format: organism-based; details: in vivo, 96 h, time 4 day
In short: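 Male C57BL/6 mice, 8 weeks old, acclimated 5 days, 12 h light/dark, 3 per cage, n = 3. Mice got 100 μL of 4 mg/mL drug in 20% 2-HPβCD in sterile PBS, about 20 mg/kg assuming 20 g, IP on days 0, 7, 14 and 29 (1 h before sacrifice). Vehicle mice were dosed IP on days 0, 7, 14, 21, 25 and 29. Weight and behaviour were checked daily; sacrifice was on day 29.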

[12] = tested on: HOP-92; assay: Antiproliferative activity against human HOP-92 cells assessed as cell growth at 10 uM incubated for 48 hrs by sulforhodamine B assay relative to control; format: functional; details: read-out: Activity; in short: as §2
[13] = tested on: HOP-92; assay: Growth inhibition of human HOP-92 cells incubated for 48 hrs by sulforhodamine B assay; format: functional; in short: as §4
[14] = tested on: A549; assay: Growth inhibition of human A549/ATCC cells incubated for 48 hrs by sulforhodamine B assay; format: functional; details: read-out: LC50 (the source's name); in short: as §4
[15] = tested on: NCI-H226; assay: Growth inhibition of human NCI-H226 cells incubated for 48 hrs by sulforhodamine B assay; format: functional; in short: as §4
[16] = tested on: HOP-62; assay: Growth inhibition of human HOP-62 cells incubated for 48 hrs by sulforhodamine B assay; format: functional; in short: as §4
[17] = tested on: HCC827; assay: Cytotoxicity against human HCC827 cells assessed as cell growth inhibition measured after 72 hrs by MTT assay; format: functional, cell-based; details: HCC827, 72 h; in short: as §3
[18] = tested on: A549; assay: Antiproliferative activity against human A549/ATCC cells assessed as cell growth at 10 uM incubated for 48 hrs by sulforhodamine B assay relative to control; format: functional; details: read-out: Activity; in short: as §2
[19] = Toxicity in C57BL/6 mouse assessed as body weight loss measured on day 6 at 20 mg/kg, ip administered on day 0, 7, 14 and 29; details: in vivo
[20] = tested on: HOP-62; assay: Antiproliferative activity against human HOP-62 cells assessed as cell growth at 10 uM incubated for 48 hrs by sulforhodamine B assay relative to control; format: functional; details: read-out: Activity; in short: as §2
[21] = tested on: EKVX; assay: Antiproliferative activity against human EKVX cells assessed as cell growth at 10 uM incubated for 48 hrs by sulforhodamine B assay relative to control; format: functional; details: read-out: Activity; in short: as §2
[22] = Toxicity in C57BL/6 mouse assessed as body weight loss recovery measured after second and third injection at 20 mg/kg, ip administered on day 0, 7, 14 and 29 relative to control; format: organism-based; details: in vivo, 96 h, time 4 day; in short: as §1
[23] = tested on: NCI-H23; assay: Growth inhibition of human NCI-H23 cells incubated for 48 hrs by sulforhodamine B assay; format: functional; in short: as §4
[24] = tested on: A549; assay: Cytotoxicity against human A549 cells assessed as cell growth inhibition measured after 72 hrs by MTT assay; format: functional, cell-based; details: A549, 72 h; in short: as §3
[25] = tested on: NCI-H460; assay: Antiproliferative activity against human NCI-H460 cells assessed as cell growth at 10 uM incubated for 48 hrs by sulforhodamine B assay relative to control; format: functional; details: read-out: Activity; in short: as §2

## [Br-].[Br-].c1ccc2cc(Cn3cc[n+](CCCCCCCCCCn4cc[n+](Cc5ccc6ccccc6c5)c4)c3)ccc2c1
[1]
  Activity: Toxic
[2]
  growth at 10 µM: 5.67%
[3]
  IC50: < 1 µM
[4]
  GI50: 0.376 µM
  LC50 (concentration giving 50% net cell kill): 45.9 µM
  TGI: 10.1 µM
[5]
  GI50: 0.442 µM
  LC50: 58.4 µM
[6]
  IC50: 2 µM
[7]
  GI50: 3.55 µM
  LC50 (concentration giving 50% net cell kill): 48.1 µM
  TGI: 18.4 µM
[8]
  growth at 10 µM: 39.5%
[9]
  GI50: 0.436 µM
[9]; read-out: LC50 (the source's name)
  CC50: 5.95 µM
[10]
  growth at 10 µM: 34.5%
[11]
  Activity: 4%
[12]
  growth at 10 µM: -23.6%
[13]
  GI50: 0.396 µM
  LC50 (concentration giving 50% net cell kill): 15.2 µM
[14]
  CC50: 50.3 µM
[15]
  GI50: 0.918 µM
  LC50: > 100 µM
  TGI: 13.6 µM
[16]
  GI50: 1.09 µM
  LC50 (concentration giving 50% net cell kill): 44.5 µM
[17]
  IC50: 7 µM
[18]
  growth at 10 µM: 18.6%
[19]
  body weight loss at 96 h: 10%
[20]
  growth at 10 µM: -4.86%
[21]
  growth at 10 µM: 13.7%
[22]
  Activity: Toxic
[23]
  GI50: 0.445 µM
  LC50: 39.9 µM
[24]
  IC50: < 1 µM
[25]
  growth at 10 µM: 11%
